Most compounds without a hit are left out; they make up all but 1% or so of the library.
Yeast growth tox: yeast growth toxicity, wild-type and mutant, primary screen, cytotoxicity control for eIF2B function restoration project, wild-type and eIF2Bepsilon R284H mutant, A595. 30,000 tested, 0.3% active. AID 685, 2007. S. cerevisiae wild-type growth, A595 turbidity, 16 h. growth inhibition, % at 25 µM (by protocol);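 active = mutant and wild-type yeast strains alike exhibit over 30% growth inhibition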
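Schedule: 16 h growth with compound, 30 °C. System: yeast, wild-type or eIF2Bepsilon-R284H mutant. Doses: one dose, 25 µM compound[…]. Buffer or medium: YPD. Signal: turbidity measured as absorbance at 595 nm. Read-out basis: growth inhibition (%) versus cell controls and blanks.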
Yeast eIF2B: GCN4-lacZ reporter reduction in eIF2B-epsilon mutant yeast, primary screen, S. cerevisiae, eIF2B-epsilon R284H, Beta-Glo luminescence | inhibition, % at 25 µM (by protocol) | 27,000 tested, 0.91% active | AID 688, 2007;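 active = mutant luminescence inhibited past about 50% while wild type luminescence and mutant growth stay under set limits, limit read from the data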
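material = yeast eIF2B-epsilon R284H mutant carrying GCN4–beta-galactosidase fusion | schedule = 16 h growth with compound at 30 °C, 90 min Beta-Glo step | measured by = luminescence and A595 | compound dosing = one concentration, 25 µM, 0.25% DMSO | read-out basis = % inhibition of reporter signal and growth versus controls | buffer or medium = YPD medium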
Numbers stand for hits; 0 = inactive; - = not tested or not shown.

SMILES	Yeast growth tox	Yeast eIF2B
CN(Cc1c(F)cccc1Cl)c1ccc(S(=O)(=O)N2CCOCC2)cn1	0	57.4
O=C(C1=C(O)C(=O)N(Cc2ccco2)C1c1ccccc1)c1cccs1 (centres undefined)	0	0
C=CCSc1nc(C)c(CC=C)c(=O)[nH]1	-	0
Cc1ccc(S(=O)(=O)NCCCOC(=O)Nc2ccncc2)cc1	0	0
COC(=O)c1ccc(C(=O)OC)c(NC(=O)c2ocnc2C)c1	0	0
COC(=O)c1nn2c(C(F)(F)F)cc(-c3ccc(Br)o3)nc2c1Br	0	54.1
Cc1nn(-c2ccccc2)c(C)c1C(=O)OCC(=O)N1c2ccccc2NC(=O)C1(C)C	0	0
COC(=O)c1ccc(C(=O)OC)c(NC(=O)CSc2nc(-c3ccco3)cc(C(F)(F)F)n2)c1	0	0
COc1cccc(NC(=O)CCNC(=O)Cn2ccc3ccccc3c2=O)c1	0	-
Nn1c(COc2cccc(Br)c2)nnc1SCC(=O)N1CCc2ccccc2C1	0	50.5
CCCCN(C(=O)Cn1nnc2ccccc21)C(C(=O)NCCOC)c1ccccc1 (centres undefined)	0	56.9
O=S(=O)(CCc1nc2ccccc2o1)c1ccc2ccccc2c1	0	0
CCCCCCn1ccc(=N)cc1	0	0
O=C(Nc1ccccn1)c1cc2ccccc2o1	-	56.6
COc1ccccc1CC(=O)N1CCN(c2cccc(C(F)(F)F)c2)CC1	0	50.2
CC1CCc2cc(F)ccc2N1C(=O)C1(C)CC1(Cl)Cl (centres undefined)	0	-
O=c1cc(NC2CCCCC2)c2ccccc2o1	0	0
Cc1nn(CC#N)c(=O)n1-c1cccc(F)c1	0	0
CCC(CC)COC(=O)C(C#N)c1nc2ccccc2nc1N1CCOCC1 (centres undefined)	0	0
COc1cccc(C2NC(CC(C)C)(C(=O)O)C3C(=O)N(Cc4ccccc4)C(=O)C23)c1O (centres undefined)	0	51.8
CCOC(=O)COc1ccc(S(=O)(=O)NCc2ccncc2)cc1	0	0
CCCOC(=O)/C(=C\c1ccc([N+](=O)[O-])o1)NC(=O)c1ccccc1	0	0
C=CCc1c(C)nc(SC(C)C)[nH]c1=O	0	52.5
CCOC(=O)COc1ccc(S(=O)(=O)NCc2ccco2)cc1	0	53.5
O=C(NCc1ccccc1)c1ccc(COCC(F)(F)F)o1	-	0
SMILES	Yeast growth tox	Yeast eIF2B
Cc1ccc2nc(C3CCN(S(=O)(=O)c4ccc5ccccc5c4)CC3)[nH]c2c1	0	-
Cc1ccc(OCCCC(=O)Nc2ccc(S(=O)(=O)Nc3cc(C)on3)cc2)cc1	0	53.2
CCc1c(C)c(C#N)c2nc3ccccc3n2c1NCc1ccco1	0	-
CC(C)NC(=O)c1cc(-c2cccs2)on1	0	0
O=C(Nc1cccnc1)c1cc2nc(C3CC3)cc(C(F)(F)F)n2n1	0	0
C=CCN(C(C)=O)C1CC(=O)N(c2ccc(OCCC)cc2)C1=O (centres undefined)	0	-
CCCn1nnnc1SCC(=O)NCc1ccc2c(c1)OCO2	0	-
Cc1cc(NC(=O)c2cc(-c3cccs3)on2)no1	30.7	0
O=C(COC(=O)CCc1ccc(S(=O)(=O)N2CCOCC2)cc1)Nc1ccc(Cl)cn1	0	0
CCC(=O)Nc1ccc(NC(=O)c2cc3ccccc3o2)cc1	0	0
CC1(C)C(=O)OC(C(=O)c2ccc(C(C)(C)C)cc2)C(C)(C)C1=O (centres undefined)	0	0
COC(=O)c1cn(CCOc2ccccc2)c2ccccc12	0	61.3
CCOC(=O)N1CCN(C(=O)c2ccc(N3CCCC3=O)cc2)CC1	0	56.2
Cc1cccc(-n2c(N)cc(=O)nc2SCC(=O)Nc2nnc(C)s2)c1	0	0
C=CCc1c(C)c(C#N)c2nc3ccccc3n2c1NCCN(C)C	95.5	0
CCCCCOC(=O)c1cc(=O)[nH]c2ccccc12	0	0
CCCC(C(=O)c1ccccc1)n1cncn1 (centres undefined)	0	0
CCN(CC)CCN(C)Cc1ccc(Br)cc1	0	0
O=C(CN1C(=O)NC2(CCCc3ccccc32)C1=O)N1CCc2ccccc2C1 (centres undefined)	0	0
Cc1cc(OCC[N+]2(C)CCCCC2)nc2ccccc12	0	-

Bioassay records: PubChem, PCMD
